What was measured:
[1] = biological target: T1, Bombesin receptor subtype-3 (Homo sapiens, UniProt P32247); experiment: Agonistic activity at human BRS3 expressed in HEK293AEO cells by aequorin bioluminescence assay; assay type: functional, cell-based
T1 sequence (P32247 whole entry): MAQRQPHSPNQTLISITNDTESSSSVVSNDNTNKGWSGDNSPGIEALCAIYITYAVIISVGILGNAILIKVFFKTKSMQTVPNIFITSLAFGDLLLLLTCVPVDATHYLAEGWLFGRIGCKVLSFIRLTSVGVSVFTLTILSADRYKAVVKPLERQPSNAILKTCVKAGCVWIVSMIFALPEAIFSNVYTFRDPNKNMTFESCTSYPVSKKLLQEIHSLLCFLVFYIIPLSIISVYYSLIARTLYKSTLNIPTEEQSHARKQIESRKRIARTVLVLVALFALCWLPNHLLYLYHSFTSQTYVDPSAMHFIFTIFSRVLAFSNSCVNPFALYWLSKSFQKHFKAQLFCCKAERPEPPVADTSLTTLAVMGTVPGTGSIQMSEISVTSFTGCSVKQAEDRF

[2] = biological target: T2, Bombesin receptor subtype-3 (Mus musculus) (UniProt O54798); experiment: Agonistic activity at mouse BRS3 expressed in HEK293AEO cells at 10 uM by aequorin bioluminescence assay relative to dY peptide; assay type: functional, cell-based
T2 sequence (whole entry): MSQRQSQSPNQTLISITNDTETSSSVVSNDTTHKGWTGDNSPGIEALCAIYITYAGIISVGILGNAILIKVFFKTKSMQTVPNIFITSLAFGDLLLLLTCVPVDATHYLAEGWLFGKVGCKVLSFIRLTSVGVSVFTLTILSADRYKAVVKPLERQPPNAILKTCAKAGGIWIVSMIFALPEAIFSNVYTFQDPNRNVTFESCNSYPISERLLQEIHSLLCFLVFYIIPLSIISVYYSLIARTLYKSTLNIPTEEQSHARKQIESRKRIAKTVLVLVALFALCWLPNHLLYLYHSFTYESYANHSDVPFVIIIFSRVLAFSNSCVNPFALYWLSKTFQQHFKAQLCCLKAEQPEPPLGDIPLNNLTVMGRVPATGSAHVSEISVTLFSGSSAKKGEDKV

[3] = biological target: T3, Bombesin receptor subtype-3 (Mus musculus, UniProt O54798); experiment: Agonistic activity at mouse BRS3 expressed in HEK293AEO cells by aequorin bioluminescence assay; assay type: functional, cell-based
T3 sequence (O54798 whole entry): T2 sequence (whole entry)

[4] = biological target: T4, Bombesin receptor subtype-3 (Homo sapiens) (UniProt P32247); experiment: Agonistic activity at human BRS3 expressed in HEK293AEO at 10 uM cells by aequorin bioluminescence assay relative to dY peptide; assay type: functional, cell-based
T4 sequence (whole entry): T1 sequence (P32247 whole entry)

[5] = Clearance in Sprague-Dawley rat at 1 mg/kg, iv and 4 mg/kg, po; assay type: ADME, organism-based; details: in vivo
Outline: (§1)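 Sprague-Dawley rats given compound as solution in EtOH/PEG400/water (10:40:50), 1 mg/kg iv and 4 mg/kg po; clearance, steady-state volume of distribution, half-life, oral bioavailability and dose-normalised AUC derived.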

[6] = Volume of distribution at steady state in Sprague-Dawley rat at 1 mg/kg, iv and 4 mg/kg, po; assay type: ADME, organism-based; details: in vivo, read-out: Vdss; outline: as §1
[7] = Half life in Sprague-Dawley rat at 1 mg/kg, iv and 4 mg/kg, po; assay type: ADME, organism-based; details: in vivo; outline: as §1
[8] = Oral bioavailability in Sprague-Dawley rat at 4 mg/kg; assay type: ADME, organism-based; details: in vivo; outline: as §1

Compound	EC50 [1]	Activity [2]	EC50 [3]	Activity [4]	clearance [5]	Vd [6]	half-life [7]	bioavailability [8]
O=C(O)c1ccccc1-c1ccc(CCc2ncc(CC3CCOCC3)[nH]2)cc1	338 nM	106%	23 nM	96%				
O=C(O)c1ccccc1-c1ccc(CCc2ncc(Cc3ccccc3)[nH]2)cc1	205 nM	111%	11 nM	109%				
Cc1ccc(Cc2cnc(CCc3ccc(-c4ccccc4C(=O)O)cc3)[nH]2)cc1	2660 nM	120%	162 nM	88%				
O=C(O)c1ccccc1-c1ccc(CCc2nc(-c3ccccc3)c[nH]2)cc1	4950 nM		872 nM					
COc1ccc(Cc2cnc(CCc3ccc(-c4ccccc4C(=O)O)cc3)[nH]2)cc1	5360 nM	88%	513 nM	44%				
CCCCc1cnc(C(C)Cc2ccc(-c3ccccc3C(=O)O)cc2)[nH]1 (stereo not drawn)	2760 nM	110%	184 nM	79%				
O=C(O)c1ccccc1-c1ccc(CCc2ncc(CC3CCCC3)[nH]2)cc1	133 nM	94%	7.9 nM	102%				
CCCCc1cnc(C(Cc2ccc(-c3ccccc3C(=O)O)cc2)C(C)C)[nH]1 (stereo not drawn)	4620 nM	87%	2240 nM	60%				
CC(C)CCc1cnc(CCc2ccc(-c3ccccc3C(=O)O)cc2)[nH]1	119 nM	111%	10 nM	112%				
N#Cc1ccc(Cc2cnc(CCc3ccc(-c4ccccc4C(=O)O)cc3)[nH]2)cc1	5890 nM	85%	723 nM	25%				
O=C(O)c1ccccc1-c1ccc(CCc2ncc(Cc3ccccc3F)[nH]2)cc1	177 nM	121%	9.5 nM	108%				
CC(C)(C)c1cnc(CCc2ccc(-c3ccccc3C(=O)O)cc2)[nH]1	4330 nM	108%	2740 nM	45%				
O=C(O)c1ccccc1-c1ccc(CCc2ncc(CC3CCCCCC3)[nH]2)cc1	88 nM	102%	5.7 nM	106%				
CCCCc1cnc(CCCc2ccc(-c3ccccc3C(=O)O)cc2)[nH]1	5600 nM	101%	382 nM	54%				
Cc1ccccc1Cc1cnc(CCc2ccc(-c3ccccc3C(=O)O)cc2)[nH]1	127 nM	106%	9.3 nM	93%				
O=C(O)c1ccccc1-c1ccc(CCc2ncc(CCC3CCCCC3)[nH]2)cc1	642 nM	101%	33 nM	94%				
O=C(O)c1ccccc1-c1ccc(CCc2ncc(Cc3ccccc3Cl)[nH]2)cc1	292 nM	109%	22 nM	100%				
N#Cc1ccccc1Cc1cnc(CCc2ccc(-c3ccccc3C(=O)O)cc2)[nH]1	5480 nM	139%	642 nM	51%				
O=C(O)c1ccccc1-c1ccc(CCc2ncc(Cc3ccc(Cl)cc3)[nH]2)cc1	2290 nM	105%	102 nM	89%				
CCC(C)(CC)Cc1cnc(CCc2ccc(-c3ccccc3C(=O)O)cc2)[nH]1	76 nM	116%	30 nM	97%				
O=C(O)c1ccccc1-c1ccc(CCc2ncc(CCc3ccccc3)[nH]2)cc1	1320 nM	89%	174 nM	86%				

Compound	EC50 [1]	Activity [2]	EC50 [3]	Activity [4]	clearance [5]	Vd [6]	half-life [7]	bioavailability [8]
N#Cc1cccc(Cc2cnc(CCc3ccc(-c4ccccc4C(=O)O)cc3)[nH]2)c1	812 nM	102%	20 nM	95%				
CCC(C)(C)Cc1c[nH]c(CCc2ccc(-c3ccccc3C(=O)O)cc2)n1	25 nM	94%	9.6 nM	101%				
CC(C)(C)CCc1cnc(CCc2ccc(-c3ccccc3C(=O)O)cc2)[nH]1	39 nM	99%	6.2 nM	102%				
O=C(O)c1ccccc1-c1ccc(CCc2ncc(Cc3ccc(F)cc3)[nH]2)cc1	1600 nM	104%	50 nM	84%				
O=C(O)c1ccccc1-c1ccc(CCc2ncc(CC3CCC3)[nH]2)cc1	588 nM	99%	7.1 nM	105%				
CCCCc1cnc(C(CCCC)Cc2ccc(-c3ccccc3C(=O)O)cc2)[nH]1 (stereo not drawn)	2660 nM	96%	527 nM	66%				
CCCCc1cnc(CCc2ccc(-c3ccccc3C(=O)O)cc2)[nH]1	2710 nM	116%	93 nM	78%	1.3 mL/min/kg	0.1 L/kg	1.56 h	16%
COc1cccc(Cc2cnc(CCc3ccc(-c4ccccc4C(=O)O)cc3)[nH]2)c1	4120 nM	80%	79 nM	73%				
CCCCc1cnc(/C=C/c2ccc(-c3ccccc3C(=O)O)cc2)[nH]1	4380 nM	39%	10000 nM	8%				
O=C(O)c1ccccc1-c1ccc(CCc2ncc(Cc3cccc(Cl)c3)[nH]2)cc1	825 nM	98%	31 nM	91%				
O=C(O)c1ccccc1-c1ccc(CCc2ncc(Cc3cccc(F)c3)[nH]2)cc1	159 nM	108%	7.9 nM	107%				
CCCCc1cnc(Cc2ccc(-c3ccccc3C(=O)O)cc2)[nH]1	> 10000 nM	0%	> 10000 nM	0%				
O=C(O)c1ccccc1-c1ccc(CCc2ncc(CC3CC3)[nH]2)cc1	1000 nM	144%	72 nM	96%				
O=C(O)c1ccccc1-c1ccc(CCc2ncc(Cc3cccc(F)c3F)[nH]2)cc1	87 nM	110%	8 nM	104%				
CCCCc1cnc(C(CC)Cc2ccc(-c3ccccc3C(=O)O)cc2)[nH]1 (stereo not drawn)	2720 nM	104%	340 nM	76%				
CCCCc1cnc(C(CCC)Cc2ccc(-c3ccccc3C(=O)O)cc2)[nH]1 (stereo not drawn)	1180 nM	102%	165 nM	96%				
COc1ccccc1Cc1cnc(CCc2ccc(-c3ccccc3C(=O)O)cc2)[nH]1	1720 nM	101%	163 nM	88%				
O=C(O)c1ccccc1-c1ccc(CCc2ncc(C3CCCCC3)[nH]2)cc1	375 nM	116%	14.7 nM	102%				
Cc1cccc(Cc2cnc(CCc3ccc(-c4ccccc4C(=O)O)cc3)[nH]2)c1	4310 nM	89%	75 nM	87%				
O=C(O)c1ccccc1-c1ccc(CCc2ncc(CC3CCCCC3)[nH]2)cc1	41 nM	102%	7.3 nM	104%				
O=C(O)c1ccccc1-c1ccc(CCc2ncc(-c3ccccc3)[nH]2)cc1		101%		30%				
